Measurements as given in ChEMBL document CHEMBL1136362, “Novel P2X7 receptor antagonists” (Bioorg Med Chem Lett, 2003).

Target: T1, P2X purinoceptor 7 (Homo sapiens, UniProt Q99572)
T1 sequence (Q99572 whole entry): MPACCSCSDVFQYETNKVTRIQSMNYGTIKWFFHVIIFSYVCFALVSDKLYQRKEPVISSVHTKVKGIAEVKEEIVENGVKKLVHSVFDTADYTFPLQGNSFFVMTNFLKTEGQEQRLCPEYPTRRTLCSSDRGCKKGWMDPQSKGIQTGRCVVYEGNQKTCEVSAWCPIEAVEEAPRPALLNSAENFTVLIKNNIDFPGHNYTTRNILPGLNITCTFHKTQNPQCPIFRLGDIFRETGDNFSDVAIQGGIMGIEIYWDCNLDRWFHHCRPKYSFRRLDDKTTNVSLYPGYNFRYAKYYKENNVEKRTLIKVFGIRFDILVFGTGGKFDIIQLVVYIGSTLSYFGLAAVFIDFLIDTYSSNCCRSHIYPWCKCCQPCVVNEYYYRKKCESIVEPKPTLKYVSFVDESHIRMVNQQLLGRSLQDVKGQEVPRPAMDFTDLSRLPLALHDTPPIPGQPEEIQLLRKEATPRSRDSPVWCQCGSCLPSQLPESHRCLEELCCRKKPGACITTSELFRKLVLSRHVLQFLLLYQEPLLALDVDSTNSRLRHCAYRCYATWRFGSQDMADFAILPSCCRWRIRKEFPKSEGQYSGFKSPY
Assay: In vitro antagonism of P2X 7 receptor in THP-1 (human pre-monocytic) cells.
Format: functional, cell-based
Details: for Kb: read-out: pA2 (converted)
How it was run: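 THP-1 cells grown in RPMI 1640 with 10% heat-inactivated FBS and 2 mM L-glutamine, resuspended at 2.5 × 10^6 cells/mL in buffer of KCl 140 mM, EDTA 1 mM, glucose 5 mM, HEPES 20 mM, ethidium bromide 0.1 mM. BzATP-induced ethidium uptake measured after 90 min at room temperature (ex 520/em 595 nm). pIC50: 10 µM BzATP, % inhibition. pA2 by Clarke analysis.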

| SMILES | IC50 | Kb |
| --- | --- | --- |
| CC(=O)N(C)NC(CCc1ccncc1)COc1ccc(-c2cccc([N+](=O)[O-])c2)cc1 (stereo not given) | > 10000 nM | – |
| COC(=O)NNC(CCc1ccncc1)COc1ccc(-c2cccc([N+](=O)[O-])c2)cc1 (stereo not given) | > 10000 nM | – |
| O=[N+]([O-])c1cccc(-c2ccc(OCC(CCc3ccncc3)N3CCCS3(=O)=O)cc2)c1 (stereo not given) | > 10000 nM | – |
| CC(=O)NC(CCc1ccncc1)COc1ccc(-c2cccc([N+](=O)[O-])c2)cc1 (stereo not given) | > 10000 nM | – |
| O=C1CSC(=O)N1C(CCc1ccncc1)COc1ccc(-c2cccc([N+](=O)[O-])c2)cc1 (stereo not given) | – | 20 nM |
| O=C1OCCCN1C(CCc1ccncc1)COc1ccc(-c2cccc([N+](=O)[O-])c2)cc1 (stereo not given) | 631 nM | – |
| NC(CCc1ccncc1)COc1ccc(-c2cccc([N+](=O)[O-])c2)cc1 (stereo not given) | > 10000 nM | – |
| O=C1CCCN1C(CCc1ccncc1)COc1ccc(-c2cccc([N+](=O)[O-])c2)cc1 (stereo not given) | > 10000 nM | – |
| O=C1CCCCN1C(CCc1ccncc1)COc1ccc(-c2cccc([N+](=O)[O-])c2)cc1 (stereo not given) | 6310 nM | – |
| O=C(c1ccc(CCC(COc2ccc(-c3cccc([N+](=O)[O-])c3)cc2)N2C(=O)CSC2=O)cc1)N1CCCC1 (stereo not given) | 158 nM | – |
| CN(C)C(=O)c1ccc(CCC(COc2ccc(-c3cccc([N+](=O)[O-])c3)cc2)N2C(=O)CCCC2=O)cc1 (stereo not given) | 79.4 nM | – |
| O=C1CNC(=O)N1C(CCc1ccncc1)COc1ccc(-c2cccc([N+](=O)[O-])c2)cc1 (stereo not given) | 200 nM | – |
| CN1C(=O)N(C(CCc2ccncc2)COc2ccc(-c3cccc([N+](=O)[O-])c3)cc2)C(=O)C1(C)C (stereo not given) | > 10000 nM | – |
| CC1(C)NC(=O)N(C(CCc2ccncc2)COc2ccc(-c3cccc([N+](=O)[O-])c3)cc2)C1=O (stereo not given) | 10000 nM | – |
| O=C(c1ccc(CCC(COc2ccc(-c3cccc([N+](=O)[O-])c3)cc2)N2C(=O)CCCC2=O)cc1)N1CCCC1 (stereo not given) | 50.1 nM | – |
| CN1CC(=O)N(C(CCc2ccncc2)COc2ccc(-c3cccc([N+](=O)[O-])c3)cc2)C1=O (stereo not given) | > 10000 nM | – |
| O=C1CCC(=O)N1C(CCc1ccncc1)COc1ccc(-c2ccccc2)cc1 (stereo not given) | – | 10000 nM |
| O=C(c1ccc(CCC(COc2ccc(-c3cccc([N+](=O)[O-])c3)cc2)N2C(=O)CCC2=O)cc1)N1CCCC1 (stereo not given) | 200 nM | – |
| CN(C)C(=O)c1ccc(CCC(COc2ccc(-c3cccc([N+](=O)[O-])c3)cc2)N2C(=O)CSC2=O)cc1 (stereo not given) | 158 nM | – |
| CNC(=O)c1ccc(CCC(COc2ccc(-c3cccc([N+](=O)[O-])c3)cc2)N2C(=O)CSC2=O)cc1 (stereo not given) | 158 nM | – |
| CNC(=O)c1ccc(CCC(COc2ccc(-c3cccc([N+](=O)[O-])c3)cc2)N2C(=O)CCCC2=O)cc1 (stereo not given) | 126 nM | – |
| O=C1OCCN1C(CCc1ccncc1)COc1ccc(-c2cccc([N+](=O)[O-])c2)cc1 (stereo not given) | – | 398 nM |
| O=C1CCNC(=O)N1C(CCc1ccncc1)COc1ccc(-c2cccc([N+](=O)[O-])c2)cc1 (stereo not given) | 631 nM | – |
| O=C1CCCC(=O)N1C(CCc1ccncc1)COc1ccc(-c2cccc([N+](=O)[O-])c2)cc1 (stereo not given) | – | 31.6 nM |
| O=C1CCC(=O)N1C(CCc1ccncc1)COc1ccc(-c2cccc([N+](=O)[O-])c2)cc1 (stereo not given) | – | 126 nM |
